EBNA-1 inh: EBNA-1 DNA-binding inhibitors, primary screen, biochemical, fluorescence polarization; inhibition, % at 14.8 µM; actives 0.34% (n = 300,000); AID 1950, 2009; in the data active = inhibition above about 28%
ZTA DNA inh: ZTA (EBV) inhibition in EBNA-1 counter-screen. P03206. ZTA-DNA binding, fluorescence polarization. inhibition, % at 11 µM. actives 0.15% (n = 320,000); in the data active = inhibition above about 33%
core dimer inh: inhibitors of HCV core protein dimerization, primary screen, biochemical, TR-FRET, high-throughput. actives 0.33% (n = 300,000). inhibition, % at 5 µM. AID 1899, 2009. TR-FRET GST/Flag-core106 dimerization, 1536-well;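 active = inhibition above the mean of all tested compounds plus 3 SD, set per screening campaign, cut at about 45% in these data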
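System: GST-tagged and Flag-tagged HCV core protein residues 1-106 / Input: core106 proteins, GST 13.5 nM and Flag 17 nM / Buffer or medium: KF-containing HEPES buffer, pH 7.45, DTT, CHAPS, BSA / Probe or stimulus: Eu-anti-GST and XL665-anti-Flag labelled anti-tag antibodies / Schedule: 4 h, 22.5 °C incubation / Technique: TR-FRET 671 and 617 nm emission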
NS3 helicase inh: inhibitors of HCV NS3 helicase, primary screen, biochemical, Cy5 molecular beacon fluorescence; Hepatitis C virus NS3 helicase; NS3 helicase DNA unwinding; inhibition, % at 10.9 µM; actives 0.56% (n = 290,000); AID 1800, 2009;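 active = inhibition above the mean of all tested compounds plus 3 SD, set per campaign, cut at about 35% in these data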;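 also: 0% = DMSO wells and 100% = thioflavine S control wells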
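Material: hepatitis C virus NS3 helicase domain fragment enzyme; measured by: Cy5 fluorescence, 0 and 60 min reads; control set: DMSO and thioflavine S; incubation: 60 min unwinding reaction at 25 °C after ATP addition; read-out basis: % inhibition from 60/0 min fluorescence ratio, DMSO 0%, thioflavine S 100%; repeats: singlicate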
PP1 inh: PP1-alpha phosphatase inhibitors, primary screen, counter-screen for PP5 inhibitor project, biochemical, fluorescence, OMFP substrate, single point; Serine/threonine-protein phosphatase PP1-alpha catalytic subunit (Homo sapiens), P62136; purified PP1alpha; inhibition, % at 6.7 µM; actives 0.9% (n = 320,000); AID 2235, 2010;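 active = inhibition above the mean inhibition of all tested compounds plus 3 SD, computed separately for each screening campaign, cut at about 15% in these data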
Target sequence (P62136 whole entry, looked up): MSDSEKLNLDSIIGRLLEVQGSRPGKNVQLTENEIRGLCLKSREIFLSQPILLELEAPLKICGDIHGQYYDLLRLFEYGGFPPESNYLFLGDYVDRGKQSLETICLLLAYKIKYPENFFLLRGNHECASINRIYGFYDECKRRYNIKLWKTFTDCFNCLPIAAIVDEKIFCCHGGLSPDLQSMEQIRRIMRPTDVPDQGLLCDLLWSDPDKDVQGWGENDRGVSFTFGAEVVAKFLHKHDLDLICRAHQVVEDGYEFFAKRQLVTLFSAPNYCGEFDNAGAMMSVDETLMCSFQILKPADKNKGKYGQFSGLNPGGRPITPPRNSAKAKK
Active calls of the source: *; . = no result given. Shown are actives, neighbours in structure and some others; about 1.9% of the full set was active somewhere.

SMILES | EBNA-1 inh | ZTA DNA inh | core dimer inh | NS3 helicase inh | PP1 inh
NNC(=S)Nc1c(Br)cc(F)cc1Br | 10 | 3 | -4 | 7 | -1
CCOc1ccc2nc(NC(=O)CSc3nc(-c4ccccc4)c(C#N)c(=O)[nH]3)sc2c1 | . | . | . | -5 | .
COc1cccc(CN(C)C(=O)CSCC(=O)Nc2cccc(C)c2)c1OC | . | 5 | . | . | -2
O=C(Nc1nc(-c2ccccn2)cs1)c1cc(S(=O)(=O)N2CCOCC2)ccc1F | . | 1 | . | . | 9
Cc1cc(-c2csc(NC(=O)c3ccc(=O)n(C)n3)n2)c(C)n1CC1CCCO1 (stereo not given) | -1 | 0 | 53* | 18 | 16*
CC(C(=O)N1CCCCCC1)c1ccc([N+](=O)[O-])cc1 (stereo not given) | 14 | -2 | -4 | -1 | 0
Cc1cccc2sc(NNC(=O)c3ccc(S(=O)(=O)N4CCCC(C)C4)cc3)nc12 (stereo not given) | -11 | -18 | 6 | 3 | 10
O=C(Cc1cccs1)Nc1nnc(Cc2ccccc2)s1 | -5 | -5 | 83* | 12 | 3
O=C(Nc1ccc(Cl)c([N+](=O)[O-])c1)c1ccncc1 | 7 | -2 | 5 | -8 | -1
N#C/C(=C(O)\C=C\c1ccccc1)c1nc2ccccc2[nH]1 | 12 | -11 | 3 | -3 | 16*
Cc1cccc(CNc2ccc(C(CC(N)=O)NC(=O)Cc3cccc4ccccc34)cc2[N+](=O)[O-])c1 (stereo not given) | -10 | -4 | 6 | . | 17*
Cc1ccc2nc(-c3ccc(NC(=O)COC(=O)c4ccc(Br)o4)cc3)sc2c1 | 35* | 4 | 11 | 3 | 2
Cc1ccc(C(C(=O)NC2CCCCC2)N2CCCC2)cc1 (stereo not given) | 1 | -7 | -11 | -3 | 17*
Cc1ccc(C)c(N=Nc2ccc(O)c3ncccc23)c1 | 13 | 1 | 3 | 5 | 3
CCOC(=O)C(C)C(C)=O (stereo not given) | . | -3 | . | . | -1
C/C=C/C=C\C(=O)Nc1cccc(C2=NOC3(C2)C[C@@H](C(N)=O)N(C(=O)/C(C)=C/C)C3)c1 (stereo not given in full) | 14 | 10 | 52* | . | 2
Cc1cccc(N2CCN(C(=O)CSc3nnnn3C3CC3)CC2)c1C | . | -8 | . | . | 1
O=C(Nc1ccccc1)C1Cc2ccccc2CN1C(=O)c1ccco1 (stereo not given) | 7 | 6 | 59* | 3 | 1
O=C(CCCN1C(=O)/C(=C\c2ccco2)SC1=S)Nc1ccc2ccccc2c1 | -2 | 11 | 46* | 21 | 3
COc1ccccc1C(=O)NCCC(=O)NC(C)c1ccc(-n2ccnc2)cc1 (stereo not given) | 1 | 2 | -7 | . | -5
O=C(NCc1cccc(CNC(=O)C(=O)NCc2ccco2)c1)C(=O)NCc1ccco1 | 17 | 8 | 47* | -8 | -1
NNc1ccc(Cl)c(C(=O)O)c1 | -3 | 1 | -1 | 3 | -4
COc1ccc(/C=N/NC(=O)c2nc(-c3ccccc3)n(-c3ccccc3)n2)c(O)c1 | 5 | 4 | 15 | -11 | 16*
CCOC(=O)c1sc(NC(=O)CSc2n[nH]c(-c3ccncc3)n2)c(C#N)c1C | -1 | -27 | 0 | 5 | 3
O=C(C1=C[C@@H](c2csc3ccccc23)C[C@@H](OCc2ccc(CO)cc2)O1)N1CCN(Cc2ccc3c(c2)OCO3)CC1 | -12 | 5 | 1 | -21 | 16*
SMILES | EBNA-1 inh | ZTA DNA inh | core dimer inh | NS3 helicase inh | PP1 inh
CCCn1c(CCC(=O)O)ccc1-c1ccc(OC)cc1 | 7 | 5 | 46* | 21 | 6
COc1ccc(C2C(C#N)=C3NC(=O)c4c(sc5c4CCCCC5)N3C3=C2C(=O)CC(C)(C)C3)cc1 (stereo not given) | -4 | -11 | 46* | 24 | 16*
CCOC(=O)c1ccc(N2CCN(c3ccc(F)cc3)CC2)c(NC(=O)Nc2cccc(OC)c2)c1 | 82* | -6 | 20 | 13 | 4
CCOc1ccc(/C=C/C2=Cc3c(sc(NC(=O)CSc4n[nH]c(N)n4)c3C#N)C(C)(C)C2)cc1 | 23 | 16 | 72* | 17 | 22*
O=C(N/N=C/c1ccc2ccccc2c1)c1ccc(COc2ccc3c(c2)CCC3)o1 | 1 | -3 | 50* | 0 | 13
CCOc1ccc(CCNC(=O)c2cnc(C)cn2)cc1OCC | 10 | -4 | 1 | 4 | 2
N#C/C(=C(/O)CN1CCOCC1)c1nc(-c2ccccc2)cs1 | 12 | -4 | -1 | 6 | 3
CCCCCCCCCCCCN1C/C(=C\C(=O)OCC)c2cc(C(F)(F)F)ccc2S1(=O)=O | 13 | -1 | 12 | 25 | 4
